According to ChEMBL document CHEMBL1140462, “Convenient synthesis of indeno[1,2-c]isoquinolines as constrained forms of 3-arylisoquinolines and docking study of a topoisomerase I inhibitor into DNA-topoisomerase I complex” (Bioorg Med Chem Lett, 2007):
Activity calls are given as the source filed them. The calls are words filed in the database; no cut-off is given here.

Key:
[1] = Cytotoxicity against human OV3 cells by SRB assay; assay type: functional, cell-based
Procedure, shortened: (§1)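 Panel of four human tumour lines: A549 (lung), SKOV-3 (ovarian), SK-MEL-2 (melanoma) and HCT 15 (colon). Each was exposed to compound in vitro, and cytotoxicity was read out by sulforhodamine B (SRB) staining.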

HCT-15 = test: Cytotoxicity against human HCT15 cells by SRB assay; assay type: functional, cell-based; procedure, shortened: as §1
SK-MEL-2 = test: Cytotoxicity against human SK-MEL-2 cells by SRB assay; assay type: functional, cell-based; procedure, shortened: as §1
A549 = test: Cytotoxicity against human A549 cells by SRB assay; assay type: functional, cell-based; procedure, shortened: as §1
[2] = target: T1, DNA topoisomerase 1 (Homo sapiens) (UniProt P11387); test: Inhibition of topoisomerase 1 by supercoiled DNA unwinding method relative to camptothecin; assay type: functional
T1 sequence (whole entry): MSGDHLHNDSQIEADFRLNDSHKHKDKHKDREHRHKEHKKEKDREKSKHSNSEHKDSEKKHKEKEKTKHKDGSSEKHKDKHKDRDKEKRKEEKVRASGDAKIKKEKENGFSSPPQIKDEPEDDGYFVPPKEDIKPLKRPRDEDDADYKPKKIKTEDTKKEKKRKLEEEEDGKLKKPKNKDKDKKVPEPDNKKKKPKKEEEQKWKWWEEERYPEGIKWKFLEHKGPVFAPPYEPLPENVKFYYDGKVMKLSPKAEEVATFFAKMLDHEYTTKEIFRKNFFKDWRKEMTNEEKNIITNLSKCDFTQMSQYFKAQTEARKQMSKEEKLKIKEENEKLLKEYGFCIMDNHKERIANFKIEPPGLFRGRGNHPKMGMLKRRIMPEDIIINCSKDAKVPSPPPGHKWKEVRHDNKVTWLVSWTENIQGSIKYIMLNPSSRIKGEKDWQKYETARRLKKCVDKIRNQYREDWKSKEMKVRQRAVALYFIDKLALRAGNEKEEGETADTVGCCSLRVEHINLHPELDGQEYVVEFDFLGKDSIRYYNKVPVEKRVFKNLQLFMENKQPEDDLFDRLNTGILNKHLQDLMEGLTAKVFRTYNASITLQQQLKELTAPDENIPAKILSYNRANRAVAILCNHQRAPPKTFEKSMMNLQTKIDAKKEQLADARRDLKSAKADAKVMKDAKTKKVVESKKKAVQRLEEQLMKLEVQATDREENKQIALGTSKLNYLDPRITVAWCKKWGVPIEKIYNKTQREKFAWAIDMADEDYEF

Structure (SMILES) | IC50 [1] [µM] | IC50 (HCT-15) [µM] | IC50 (SK-MEL-2) [µM] | IC50 (A549) [µM] | Activity [2]
COc1ccc(Cn2c3c(c4cc(C)ccc4c2=O)Cc2ccccc2-3)cc1 | 23.2 | 8.9 | 31.9 | 51 | 
CCOC1c2ccccc2-c2c1c1cc(C)ccc1c(=O)n2C (stereo not drawn) | 70.9 | 20.6 | 40.9 | 90 | 
COc1cccc2c1C(=O)c1c(O)c3c(c(O)c1C2=O)C[C@@](O)(C(=O)CO)C[C@@H]3O[C@H]1C[C@H](N)[C@H](O)[C@H](C)O1 (stereo in doubt) [DOXORUBICIN] | 1.17 |  |  |  | 
COc1ccc(Cn2c3c(c4cc(C)ccc4c2=O)C(OCC(C)C)c2ccccc2-3)cc1 (stereo not drawn) | 1.63 |  | 2.07 | 1.87 | Active
Cn1c2c(c3ccccc3c1=O)C(=O)c1ccccc1-2 | 81 | 30.6 | 90.2 | 23.5 | 
Cc1ccc2c(=O)n(C)c3c(c2c1)C(OCC(C)C)c1ccccc1-3 (stereo not drawn) | 38.4 | 27.4 | 10.5 | 28.2 | 
CCCOC1c2ccccc2-c2c1c1cc(C)ccc1c(=O)n2C (stereo not drawn) | 70.7 | 10.9 | 80.3 | 40.6 | 
CCCCOC1c2ccccc2-c2c1c1cc(C)ccc1c(=O)n2C (stereo not drawn) | 30.5 | 10.2 | 20.9 | 110 | 
Cc1ccc2c(=O)n(C)c3c(c2c1)Cc1ccccc1-3 | 261 | 20.1 | 80.3 | 130 | 
Cc1ccc2c(=O)n(C)c3c(c2c1)C(=O)c1ccccc1-3 | 16.3 | 14.3 | 17.1 | 20.1 | 
CCOC1c2ccccc2-c2c1c1cc(C)ccc1c(=O)n2Cc1ccc(OC)cc1 (stereo not drawn) | 5.89 | 1.93 | 3.6 | 6.71 | 
COc1ccc(Cn2c3c(c4cc(C)ccc4c2=O)C(OC)c2ccccc2-3)cc1 (stereo not drawn) | 1.36 | 1.11 | 15.2 | 10.2 | 
Cn1c2c(c3ccccc3c1=O)Cc1ccccc1-2 | 30.6 | 20.5 | 130 | 30.1 | 
CCCCOC1c2ccccc2-c2c1c1cc(C)ccc1c(=O)n2Cc1ccc(OC)cc1 (stereo not drawn) | 2.01 | 4.4 | 3.37 | 3.24 | 
COc1ccc(Cn2c3c(c4cc(C)ccc4c2=O)C(OC(C)C)c2ccccc2-3)cc1 (stereo not drawn) | 1.21 | 0.91 | 2.43 | 6.22 | Active
CCCCCOC1c2ccccc2-c2c1c1cc(C)ccc1c(=O)n2C (stereo not drawn) | 13.3 | 22 | 26.5 | 16.2 | 
CC[C@@]1(O)C(=O)OCc2c1cc1n(c2=O)Cc2cc3ccccc3nc2-1 [CAMPTOTHECIN] | 0.024 | 0.08 | 0.075 | 0.067 | Active
COc1ccc(Cn2c3c(c4cc(C)ccc4c2=O)C(=O)c2ccccc2-3)cc1 | 102 | 171 | 158 | 155 | 
CCCOC1c2ccccc2-c2c1c1cc(C)ccc1c(=O)n2Cc1ccc(OC)cc1 (stereo not drawn) | 5.76 | 1.42 | 6.26 | 3.45 | Active
COc1ccc(Cn2c3c(c4cc(C)ccc4c2=O)C(O)c2ccccc2-3)cc1 (stereo not drawn) | 71 | 20.2 | 181 | 100 | 
CCCCCOC1c2ccccc2-c2c1c1cc(C)ccc1c(=O)n2Cc1ccc(OC)cc1 (stereo not drawn) | 5.7 | 5.59 | 11.2 | 11.2 | 
COC1c2ccccc2-c2c1c1cc(C)ccc1c(=O)n2C (stereo not drawn) | 60.1 | 20.9 | 70.3 | 130 | 
